In ChEMBL document CHEMBL1127425, “Latent alkyl isocyanates as inhibitors of aldehyde dehydrogenase in vivo” (1994):

Columns and labels:
[1] = system: Rattus norvegicus; test: Compound was evaluated for blood acetaldehyde levels elicited by compound after ethanol administration to rat; format: functional
Method in brief: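 Fasted male Sprague-Dawley rats (160–200 g) got test agent at 1.0 mmol/kg ip at time zero, suspended in 2% aqueous CMC (peanut oil for the trifluoroacetyl pro-prodrug and N1-EtCP). Ethanol 2.0 g/kg ip followed at 2 h. Rats were killed 1 h after ethanol and blood AcH was measured. Chlorpropamide served as positive control and vehicle alone as control. Groups of three were used, repeated with three more when active. Results are mean ± SEM, ANOVA with Newman-Keuls.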

[2] = target: Aldehyde dehydrogenase, mitochondrial (Rattus norvegicus) (UniProt P11884); test: Compound was evaluated for inhibition of class II aldehyde dehydrogenase in intact rat liver mitochondria in vitro at 1 mM
[3] = target: Aldehyde dehydrogenase, mitochondrial ALDH2 (Rattus norvegicus) (UniProt P11884); test: Evaluated for inhibition of class II mitochondrial Aldehyde dehydrogenase (ALDH) in osmotically disrupted mitochondria from rat; settings: concentration not given here
Sequence of Aldehyde dehydrogenase, mitochondrial ALDH2 (Rattus norvegicus) (P11884 whole entry, looked up): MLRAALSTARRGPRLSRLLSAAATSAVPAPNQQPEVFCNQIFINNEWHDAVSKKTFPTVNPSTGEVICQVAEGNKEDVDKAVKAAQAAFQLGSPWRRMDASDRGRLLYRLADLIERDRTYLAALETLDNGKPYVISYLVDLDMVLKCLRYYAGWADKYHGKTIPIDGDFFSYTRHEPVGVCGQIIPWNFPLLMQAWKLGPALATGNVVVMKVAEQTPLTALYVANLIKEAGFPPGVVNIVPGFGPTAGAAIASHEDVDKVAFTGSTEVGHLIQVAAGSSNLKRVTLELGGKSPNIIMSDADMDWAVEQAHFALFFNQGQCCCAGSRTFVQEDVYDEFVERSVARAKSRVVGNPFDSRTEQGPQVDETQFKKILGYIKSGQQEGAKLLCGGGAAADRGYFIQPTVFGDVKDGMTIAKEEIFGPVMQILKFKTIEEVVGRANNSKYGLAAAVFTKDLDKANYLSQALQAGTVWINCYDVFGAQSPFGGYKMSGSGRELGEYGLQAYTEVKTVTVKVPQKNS

[4] = target: Aldehyde dehydrogenase, mitochondrial ALDH2 (Rattus norvegicus) (UniProt P11884); test: Evaluated for inhibition of hepatic mitochondrial Aldehyde dehydrogenase (ALDH) from rat; settings: concentration not given here

Structure (SMILES) | Acetaldehyde level [1] [µM] | further results
CCCNC(=O)SCc1ccccc1 | 550 | –
CCCN1C(=O)CN(S(=O)(=O)c2ccc(Cl)cc2)C1=O | 20 | –
CCCNC(=O)NS(=O)(=O)c1ccc(Cl)cc1 [CHLORPROPAMIDE] | ~170 | –
C=CCN(C(=O)NCCC)S(=O)(=O)c1ccc(Cl)cc1 | ~750 | –
CCCNC(=O)N(C)S(=O)(=O)c1ccc(Cl)cc1 | – | Inhibition [2]: 49%; inhibition [3]: 74%
CCCNC(=O)N(CC)S(=O)(=O)c1ccc(Cl)cc1 | ~410 | inhibition [4]: 78%
CCCNC(=O)n1c(=O)cc[nH]c1=O | 700 | –
CCCNC(=O)N1C(=O)c2ccccc2S1(=O)=O | ~500 | –
CCCNC(=O)N1C(=O)CNC1=O | ~0 | –
CCCN(C(=O)N(CC)S(=O)(=O)c1ccc(Cl)cc1)C(=O)C(F)(F)F | ~450 | –
